Calls of active or inactive are those of the source. No cut-off for these calls is given here.
Experiments:
[1] = system: BXPC-3; test: Antitumor activity against human BxPC3 cells co-cultured with mesothelial cell monolayers using D-luciferin as substrate at 10 uM by firefly luciferase reporter gene assay relative to control; type: functional
Procedure, shortened: (§1)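 Luciferase-tagged cancer cells were treated in suspension at a final 10 μM, then overlaid on confluent mesothelial monolayers. Adherent surviving cells were read by D-luciferin bioluminescence, taken as living cell number. Efficacy = luminescence with analog / luminescence with DMSO; mean ± SEM, n = 3.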

[2] = Antitumor activity against human SU86 cells co-cultured with mesothelial cell monolayers using D-luciferin as substrate at 10 uM by firefly luciferase reporter gene assay relative to control; type: functional; procedure, shortened: as §1
[3] = system: SK-OV-3; test: Antitumor activity against human SKOV3 cells co-cultured with mesothelial cell monolayers using D-luciferin as substrate at 10 uM by firefly luciferase reporter gene assay relative to control; type: functional; procedure, shortened: as §1
[4] = system: A2780; test: Antitumor activity against human A2780 cells co-cultured with mesothelial cell monolayers using D-luciferin as substrate at 10 uM by firefly luciferase reporter gene assay relative to control; type: functional; procedure, shortened: as §1
[5] = biological target: CASP8 and FADD-like apoptosis regulator (Homo sapiens) (UniProt O15519); test: Inhibition of cFLIP-L in human SU86 cells assessed as restoration of death receptor signaling-mediated apoptosis; type: cell-based
[6] = system: SK-OV-3; test: Induction of apoptosis in human SKOV3 cells co-cultured with mesothelial cell monolayers assessed as PARP cleavage at 7.5 uM after 5 hrs by Western blot analysis; type: functional, cell-based
[7] = system: Mus musculus; test: Toxicity in human A2780 cells xenografted nu/nu mouse at 5 mg/kg, ip administered every 3 days for 14 days; type: organism-based; parameters: dose 5 mg/kg, route intraperitoneal; settings: in vivo
Procedure, shortened: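 Body weight was followed in athymic female nu/nu mice carrying IP A2780-luc cells and given 5 mg/kg IP in 4:1 PEG400:EtOH, starting 4 h before cell injection and repeated every three days over 14 days.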

[8] = Antitumor activity against human SU86 cells co-cultured with mesothelial cell monolayers by firefly luciferase reporter gene assay; type: functional, cell-based
Procedure, shortened: (§2)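 Co-culture implantation model: cancer cells carrying a constitutive firefly luciferase plasmid were held in suspension with analog, then overlaid on confluent mesothelial cell monolayers. Cells that adhered and survived were read by bioluminescence with D-luciferin. IC50 values came from concentration–response runs and are reported as mean ± SEM.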

[9] = biological target: CASP8 and FADD-like apoptosis regulator (Homo sapiens) (UniProt O15519); test: Inhibition of cFLIP-L in human SKOV3 cells assessed as restoration of death receptor signaling-mediated apoptosis; type: cell-based; settings: SK-OV-3
[10] = system: SK-OV-3; test: Antitumor activity against human SKOV3 cells co-cultured with mesothelial cell monolayers by firefly luciferase reporter gene assay; type: functional, cell-based; procedure, shortened: as §2
[11] = biological target: CASP8 and FADD-like apoptosis regulator (Homo sapiens) (UniProt O15519); test: Inhibition of cFLIP-L in human A2780 cells assessed as restoration of death receptor signaling-mediated apoptosis; type: cell-based
[12] = system: A2780; test: Antitumor activity against human A2780 cells co-cultured with mesothelial cell monolayers by firefly luciferase reporter gene assay; type: functional, cell-based; procedure, shortened: as §2
[13] = system: A2780; test: Antitumor activity against human A2780 cells xenografted in nu/nu mouse peritoneal carcinomatosis model assessed as inhibition of intraperitoneal implantation at 5 mg/kg, ip administered every 3 days for 14 days by luciferase reporter gene assay; type: functional, organism-based; parameters: dose 5 mg/kg
Procedure, shortened: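 Athymic 5-week-old female nu/nu mice were randomized to 5 mg/kg drug IP or an equal volume of vehicle (4:1 PEG400:EtOH), given 4 h before IP injection of 1.5 × 10^6 A2780-luc cells, then every three days for 14 days. Implants were imaged weekly by bioluminescence after IP D-luciferin. Day-14 abdominal signal was compared with vehicle controls.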

[14] = biological target: CASP8 and FADD-like apoptosis regulator (Homo sapiens) (UniProt O15519); test: Inhibition of cFLIP-L in human BxPC3 cells assessed as restoration of death receptor signaling-mediated apoptosis; type: cell-based; settings: BXPC-3
[15] = system: BXPC-3; test: Antitumor activity against human BxPC3 cells co-cultured with mesothelial cell monolayers by firefly luciferase reporter gene assay; type: functional, cell-based; procedure, shortened: as §2

Chain of CASP8 and FADD-like apoptosis regulator (Homo sapiens) (O15519 whole entry, looked up): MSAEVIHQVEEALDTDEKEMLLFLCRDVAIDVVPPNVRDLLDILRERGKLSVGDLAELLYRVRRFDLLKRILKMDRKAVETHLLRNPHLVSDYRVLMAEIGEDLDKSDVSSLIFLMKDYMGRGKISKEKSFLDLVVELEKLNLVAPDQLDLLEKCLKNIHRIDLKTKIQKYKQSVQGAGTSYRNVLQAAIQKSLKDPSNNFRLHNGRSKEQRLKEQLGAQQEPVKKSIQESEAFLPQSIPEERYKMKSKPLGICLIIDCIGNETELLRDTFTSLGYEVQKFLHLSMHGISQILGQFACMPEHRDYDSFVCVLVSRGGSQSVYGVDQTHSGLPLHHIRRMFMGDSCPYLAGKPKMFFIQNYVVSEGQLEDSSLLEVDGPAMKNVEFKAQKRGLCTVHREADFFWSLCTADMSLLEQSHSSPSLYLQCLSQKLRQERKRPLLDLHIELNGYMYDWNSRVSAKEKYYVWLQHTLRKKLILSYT

| Structure (SMILES) | Ratio [1] | Ratio [2] | Ratio [3] | Ratio [4] | inhibition [5] | Activity [6] | Activity [7] | IC50 [8] [µM] | inhibition [9] | IC50 [10] [µM] | inhibition [11] | IC50 [12] [µM] | inhibition [13] | inhibition [14] | IC50 [15] [µM] |
| --- | --- | --- | --- | --- | --- | --- | --- | --- | --- | --- | --- | --- | --- | --- | --- |
| CN1CCN(C(=O)C(C)(C)c2ccc(S(=O)(=O)/C=C/C#N)cc2)CC1 | 0.98 | 0.95 | 1.09 | 0.95 |  |  |  |  |  |  |  |  |  |  |  |
| CC(C)(C)c1ccc(S(=O)(=O)/C=C/C#N)cc1 [BAY-11-7085] | 0.07 | 0.13 | 0.32 | 0.04 | Active | Active | Non-toxic | 5.9 | Active | 7.6 | Active | 2.6 | Active | Active | 3.7 |
| C#CCNC(=O)C(C)(C)c1ccc(S(=O)(=O)/C=C/C#N)cc1 | 0.64 | 0.65 | 0.93 | 0.63 |  |  |  |  |  |  |  |  |  |  |  |
| C=CS(=O)(=O)c1ccc(C(C)(C)C)cc1 | 0.84 | 0.8 | 1.05 | 1.16 |  |  |  |  |  |  |  |  |  |  |  |
| CC(C)(C(=O)O)c1ccc(S(=O)(=O)/C=C/C#N)cc1 | 0.92 | 0.89 | 1.07 | 1.08 |  |  |  |  |  |  |  |  |  |  |  |
| CC(C)(C(=O)NCc1ccccn1)c1ccc(S(=O)(=O)/C=C/C#N)cc1 | 0.24 | 0.29 | 0.47 | 0.05 |  |  |  |  |  |  |  |  |  |  |  |
| CC(C)(C(=O)NC1CCCCC1)c1ccc(S(=O)(=O)/C=C/C#N)cc1 | 0.22 | 0.43 | 0.6 | 0.2 |  |  |  |  |  |  |  |  |  |  |  |
| CC(C)(C(=O)N1CCCCC1)c1ccc(S(=O)(=O)/C=C/C#N)cc1 | 0.25 | 0.51 | 0.51 | 0.08 |  |  |  |  |  |  |  |  |  |  |  |
| CC(C)(C)c1ccc(S/C=C/C#N)cc1 | 1.08 | 1.03 | 0.92 | 1.06 |  |  | Non-toxic |  |  |  |  |  | inactive |  |  |
| C/C=C/S(=O)(=O)c1ccc(C(C)(C)C)cc1 | 0.99 | 0.99 | 1.08 | 1.15 |  |  |  |  |  |  |  |  |  |  |  |
| CC(C)(C(=O)NCc1ccc(Cl)cc1)c1ccc(S(=O)(=O)/C=C/C#N)cc1 | 0.27 | 0.43 | 0.63 | 0.15 |  | Active |  | 8.7 |  | 11.4 |  | 3.4 |  |  | 4.1 |
| COc1cccc(NC(=O)C(C)(C)c2ccc(S(=O)(=O)/C=C/C#N)cc2)c1 | 0.62 | 0.65 | 0.98 | 0.55 |  | Active |  | 7.3 |  | 10.9 |  | 2.4 |  |  | 4.1 |
| CC(C)(C)c1ccc(S(=O)(=O)/C=C/C(N)=O)cc1 | 0.44 | 0.59 | 0.5 | 0.77 |  |  |  |  |  |  |  |  |  |  |  |
| CC(C)(C(=O)N1CCOCC1)c1ccc(S(=O)(=O)/C=C/C#N)cc1 | 0.85 | 0.94 | 1.01 | 0.66 |  |  |  |  |  |  |  |  |  |  |  |
| CC(C)CNC(=O)C(C)(C)c1ccc(S(=O)(=O)/C=C/C#N)cc1 | 0.24 | 0.29 | 0.47 | 0.05 |  | Active | Non-toxic | 7.6 |  | 12.9 |  | 3.3 | Active |  | 4.2 |
| CC(C)(C)c1ccc(S(=O)(=O)/C=C/c2ccccc2)cc1 | 1.01 | 0.97 | 1.17 | 1.13 |  |  |  |  |  |  |  |  |  |  |  |
| CCOC(=O)/C=C/S(=O)(=O)c1ccc(C(C)(C)C)cc1 | 0.2 | 0.52 | 0.67 | 0.39 |  |  |  |  |  |  |  |  |  |  |  |
| CC(C)(C(=O)Nc1ccccc1)c1ccc(S(=O)(=O)/C=C/C#N)cc1 | 0.22 | 0.52 | 0.55 | 0.17 |  | Active | Non-toxic | 7.5 |  | 9.9 |  | 2.7 | Active |  | 4.1 |
